# Assay results from ChEMBL document CHEMBL1155292, “Synthesis, analgesic and anti-inflammatory activities evaluation of some bi-, tri- and tetracyclic condensed pyrimidines” (Eur J Med Chem, 2009).
# How the values were obtained:
# [1] = tested on: Mus musculus; assay: Analgesic activity in albino mouse assessed as decrease in acetic acid-induced writhing at 10.45 mg/kg, po administered 1 hr prior to acetic acid challenge relative to control; format: functional
# Method in brief: (§1)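 Albino mice of either sex, 18–22 g, six per group. Test agents suspended in saline with a few drops of Tween 80 and given by oral stomach tube; controls handled identically without drug. After 1 h, 0.3 ml of 1% acetic acid ip. Writhing contractions counted for 30 min, starting 5 min after injection. % protection versus control mean; mean ± SEM; one-way ANOVA with post hoc test.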
# [2] = tested on: Rattus norvegicus; assay: Antiinflammatory activity in albino rat assessed as inhibition of carrageenan-induced paw edema at 0.029 mmol/kg, po after 3 hrs relative to control; format: functional
# Method in brief: (§2)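 Adult albino rats of either sex, 120–150 g, six per group. Compounds at 0.029 mmol/kg suspended in saline with a few drops of Tween 80 and given by oral stomach tube. After 1 h, 0.1 ml of freshly prepared 1% carrageenan in saline injected subplantar into the right hind paw. Paw thickness measured at 1–4 h; % edema inhibition versus control; mean ± SEM; ANOVA.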
# [3] = tested on: Rattus norvegicus; assay: Antiinflammatory activity in albino rat assessed as inhibition of carrageenan-induced paw edema at 0.029 mmol/kg, po after 1 hr relative to control; format: functional; method in brief: as §2
# [4] = tested on: Rattus norvegicus; assay: Antiinflammatory activity in albino rat assessed as inhibition of carrageenan-induced paw edema at 0.029 mmol/kg, po after 4 hrs relative to control; format: functional; method in brief: as §2
# [5] = tested on: Rattus norvegicus; assay: Antiinflammatory activity in albino rat assessed as inhibition of carrageenan-induced paw edema at 0.029 mmol/kg, po after 4 hrs relative to indomethacin; format: functional
# Method in brief: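 Rat carrageenan paw edema: oral 0.029 mmol/kg in saline/Tween 80, 1 h before subplantar 0.1 ml 1% carrageenan into the right hind paw; six rats per group. Potency is % inhibition of the test compound divided by % inhibition of indomethacin at 4 h.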
# [6] = tested on: Rattus norvegicus; assay: Antiinflammatory activity in albino rat assessed as inhibition of carrageenan-induced paw edema at 0.029 mmol/kg, po after 2 hrs relative to control; format: functional; method in brief: as §2
# [7] = tested on: Mus musculus; assay: Analgesic activity in albino mouse assessed as decrease in acetic acid-induced writhing at 8.47 mg/kg, po administered 1 hr prior to acetic acid challenge relative to control; format: functional; method in brief: as §1
# [8] = tested on: Rattus norvegicus; assay: Gastrointestinal toxicity in albino rat assessed as ulcerogenic index at 0.029 mmol/kg, po after 5 hrs; format: organism-based; conditions: in vivo
# Method in brief: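 Adult albino rats of either sex (120–150 g), 6 per group, got the test compounds orally by stomach tube as a suspension in saline with a few drops of tween 80. They were the same rats used in the carrageenan paw-edema test. Stomachs were then opened along the great curvature and examined for lesions or bleeding. Ulceration was recorded as the number of rats with ulcers out of 6.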
# [9] = tested on: Mus musculus; assay: Analgesic activity in albino mouse assessed as decrease in acetic acid-induced writhing at 8.94 mg/kg, po administered 1 hr prior to acetic acid challenge relative to control; format: functional; method in brief: as §1
# [10] = tested on: Mus musculus; assay: Analgesic activity in albino mouse assessed as decrease in acetic acid-induced writhing at 11.75 mg/kg, po administered 1 hr prior to acetic acid challenge relative to control; format: functional; method in brief: as §1
# [11] = tested on: Mus musculus; assay: Analgesic activity in albino mouse assessed as decrease in acetic acid-induced writhing at 8.45 mg/kg, po administered 1 hr prior to acetic acid challenge relative to control; format: functional; method in brief: as §1
# [12] = tested on: Mus musculus; assay: Analgesic activity in albino mouse assessed as decrease in acetic acid-induced writhing at 8.12 mg/kg, po administered 1 hr prior to acetic acid challenge relative to control; format: functional; method in brief: as §1
# [13] = tested on: Mus musculus; assay: Analgesic activity in albino mouse assessed as decrease in acetic acid-induced writhing at 8.36 mg/kg, po administered 1 hr prior to acetic acid challenge relative to control; format: functional; method in brief: as §1
Compound,inhibition in vivo at 10.45 mg/kg [1],inhibition in vivo at 29 µmol/kg [2],inhibition in vivo at 29 µmol/kg [3],inhibition in vivo at 29 µmol/kg [4],relative potency at 29 µmol/kg [5],inhibition in vivo at 29 µmol/kg [6],inhibition in vivo at 8.47 mg/kg [7],UI [8],inhibition in vivo at 8.94 mg/kg [9],inhibition in vivo at 11.75 mg/kg [10],inhibition in vivo at 8.45 mg/kg [11],inhibition in vivo at 8.12 mg/kg [12],inhibition in vivo at 8.36 mg/kg [13]
O=C1NC(c2ccccc2)NC2=C1C1CCCN1C(=O)N2c1ccccc1 (centres undefined),77.7%,11.5%,4.47%,10.6%,0.38,12.4%,,,,,,,
C=CC/N=c1/c(C#N)c2n(c(=O)n1-c1ccccc1)CCC2,,23.1%,2.23%,14.3%,0.52,19%,81.1%,Non-toxic,,,,,
CCCC/N=c1/c(C#N)c2n(c(=O)n1-c1ccccc1)CCC2,,19.4%,11.2%,22.4%,0.81,24%,,Non-toxic,88.7%,,,,
O=C1NC(c2ccc([N+](=O)[O-])cc2)NC2=C1C1CCCN1C(=O)N2c1ccccc1 (centres undefined),,14.4%,1.1%,19.2%,0.7,14.1%,,,,94.6%,,,
CCCn1cnc2c(c1=N)C1CCCN1C(=S)N2CC (centres undefined),,9.37%,13.5%,6.82%,0.24,15.7%,,Non-toxic,,,77.2%,,
CCO/C=N/C1=C(C#N)C2CCCN2C(=S)N1CC (centres undefined),,20.9%,12.3%,20.5%,0.75,19%,,Non-toxic,,,,88.1%,
N/N=C(/N)C1=C(N)N(c2ccccc2)C(=O)N2CCCC12 (centres undefined),,25.9%,8.97%,23%,0.84,27.3%,,,,,,,79%
O=C1NC(c2ccccc2[N+](=O)[O-])NC2=C1C1CCCN1C(=O)N2c1ccccc1 (centres undefined),,8.65%,12.3%,3.73%,0.13,14.1%,,,,86.8%,,,
CC/N=c1/c(C#N)c2n(c(=O)n1-c1ccccc1)CCC2,,24.5%,7.82%,30.4%,1.11,23.1%,,Non-toxic,,,,74.4%,
